Assay type in all cases: tissue-based
The target in experiment [1] is T1, 5-hydroxytryptamine receptor 1A (Rattus norvegicus, UniProt P19327).
T1 sequence (P19327 whole entry): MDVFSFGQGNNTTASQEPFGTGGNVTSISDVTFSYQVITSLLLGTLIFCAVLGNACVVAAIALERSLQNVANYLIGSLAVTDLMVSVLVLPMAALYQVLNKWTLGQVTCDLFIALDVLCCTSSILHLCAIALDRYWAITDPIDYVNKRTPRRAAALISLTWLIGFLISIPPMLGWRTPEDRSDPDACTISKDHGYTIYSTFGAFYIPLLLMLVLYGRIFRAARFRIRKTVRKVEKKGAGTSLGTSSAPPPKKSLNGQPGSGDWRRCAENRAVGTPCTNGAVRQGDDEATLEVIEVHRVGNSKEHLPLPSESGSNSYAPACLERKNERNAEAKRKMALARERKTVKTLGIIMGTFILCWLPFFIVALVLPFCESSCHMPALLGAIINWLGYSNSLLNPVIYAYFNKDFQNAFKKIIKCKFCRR
In words: Evaluated for binding affinity towards 5-hydroxytryptamine 1A receptor in rat brain.

Experiment [2] has as its target T2, 5-hydroxytryptamine receptor 1A (Rattus norvegicus) (UniProt P19327).
T2 sequence (whole entry): T1 sequence (P19327 whole entry)
In words: Hill coefficient in rat brain 5-hydroxytryptamine 1A assay.

Experiment [3] addresses T1, 5-hydroxytryptamine receptor 1A. In words: Binding affinity towards 5-hydroxytryptamine 1A receptor in rat brain. Summed up: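 Rat hippocampal membranes (male Sprague-Dawley, ca. 220 g), homogenized in 50 mM Tris-HCl/0.5 mM EDTA/10 mM MgSO4, washed, preincubated 15 min at 37 °C; 0.1 nM [3H]8-OH-DPAT with 4 mg wet tissue in Tris pH 7.7 with pargyline, ascorbate; eleven competitor concentrations; 37 °C 20 min; nonspecific with 1 μM 8-OH-DPAT; filtration, scintillation counting; Ki by Cheng–Prusoff.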

Bounds are passed on as bounds.

For the compound `O=C1c2ccccc2C(=O)N1CCCCN1CCN(c2ccccc2)CC1`, in experiment [1], the affinity corresponds to a Ki of 10 nM. For the same compound, the Hill coefficient (usually a measure of the steepness of the concentration-response curve) in experiment [2] turned out to be 0.99.

As for `O=C1c2ccccc2C(=O)N1CCCN1CCN(c2ccccc2)CC1`, the Ki – broadly, the equilibrium dissociation constant of an inhibitor or competing ligand from its target – in experiment [1] is 200 nM. The same compound yielded a Hill coefficient in experiment [2] of 0.99.

The compound `O=C1c2ccccc2C(=O)N1CCCCN1CCN(c2ncccn2)CC1` yielded a Ki in experiment [1] of 36 nM. Also, the Hill coefficient in experiment [2] is 1.03.

`CC1(C)CC(=O)N(CCCCN2CCN(c3ncccn3)CC2)C(=O)C1` had a Hill coefficient in experiment [2] of 1.

In the case of `CC(=O)NCCCCN1CCN(c2ccccc2)CC1`, affinity in experiment [1] was put at a Ki of 250 nM. This compound also showed a Hill coefficient in experiment [2] of 0.99.

As to `COc1ccccc1N1CCN(CCCCNC(=O)c2ccccc2)CC1`, affinity in experiment [1] was put at a Ki of 2 nM. In experiment [2], the Hill coefficient amounted to 0.88.

Regarding `c1ccc(N2CCNCC2)cc1` [PHENYLPIPERAZINE], in experiment [1], affinity was put at a Ki of 380 nM. In experiment [2], this compound registered a Hill coefficient of 0.95.

For `COc1ccc(Cl)cc1N1CCNCC1`, the Ki in experiment [1] came to 870 nM. Besides, the Hill coefficient in experiment [2] was 0.97.

For the compound `FC(F)(F)c1cccc(N2CCNCC2)c1`, the Ki in experiment [1] worked out at 175 nM. Further, the Hill coefficient in experiment [2] was 0.97.

`COc1ccccc1N1CCNCC1` came in with a Ki in experiment [1] of 68 nM. In experiment [2], the Hill coefficient is 0.88.

`O=C1c2ccccc2C(=O)N1CCN1CCN(c2ccccc2)CC1`: the inhibition constant Ki in experiment [1] is over 10000 nM.

With `c1ccc2cc(N3CCNCC3)ccc2c1`, affinity in experiment [1] was put at a Ki of 2900 nM. In experiment [2], this compound showed a Hill coefficient of 1.02.

`O=C(NCCCCN1CCN(c2ncccn2)CC1)c1ccccc1` came in with an inhibition constant (Ki) in experiment [1] of 60 nM. Also, in experiment [2], the Hill coefficient turned out to be 0.79.

As to `O=C1c2ccccc2C(=O)N1CCCCN1CCN(c2cccc3ccccc23)CC1`, the Ki in experiment [1] was determined as 1 nM. This compound also returned a Hill coefficient in experiment [2] of 1.16.

In turn, `O=C1c2ccccc2C(=O)N1CCCCCN1CCN(c2ccccc2)CC1` registered an inhibition constant (Ki) in experiment [1] of 8.5 nM. Besides, in experiment [2], the Hill coefficient was 0.91.

`c1ccc2c(N3CCNCC3)cccc2c1` displayed a Ki in experiment [1] of 11 nM. For the same compound, the Hill coefficient in experiment [2] came out at 0.85.

In turn, `O=C(NCCCCN1CCN(c2ccccc2)CC1)c1ccccc1` had a Ki in experiment [3] of 11 nM. The Hill coefficient in experiment [2] turned out to be 0.82.

In the case of `NCCCCN1CCN(c2ccccc2)CC1`, the Ki in experiment [1] was over 6000 nM.

In the case of `c1cnc(N2CCNCC2)nc1` [2-PIPERAZIN-1-YL-PYRIMIDINE], the affinity in experiment [1], expressed as Ki, was 1410 nM. The Hill coefficient in experiment [2] worked out at 0.95.

On to `Clc1cccc(N2CCNCC2)c1` [CHLOROPHENYLPIPERAZINE], for which the Ki in experiment [1] came to 130 nM. In experiment [2], this compound had a Hill coefficient of 0.91.

`c1ccc(C2CCNCC2)cc1` yielded a Ki in experiment [1] of 1520 nM. In experiment [2], this compound came in with a Hill coefficient of 0.97.

These data come from ChEMBL document CHEMBL1123981, “Arylpiperazine derivatives as high-affinity 5-HT1A serotonin ligands” (J Med Chem, 1988).
